# According to ChEMBL document CHEMBL1154735, “A strategy to minimize reactive metabolite formation: discovery of (S)-4-(1-cyclopropyl-2-methoxyethyl)-6-[6-(difluoromethoxy)-2,5-dimethylpyridin-3-ylamino]-5-oxo-4,5-dihydropyrazine-2-carbonitrile as a potent, orally bioavailable corticotropin-releasing factor-1 receptor antagonist” (J Med Chem, 2009):
# Experiments:
# [1] = Solubility in simulated intestinal fluid; format: physicochemical
# Method in brief: (§1)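 Solubility measured in simulated gastric fluid and in simulated intestinal fluid (fed state).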
# Rattus norvegicus [2] = assay: Total plasma concentration in Sprague-Dawley rat at 0.56 mg/kg, po after 1 to 3 hrs by LC/MS/MS analysis; format: ADME, organism-based; parameters: dose 0.56 mg/kg, route oral; conditions: in vivo
# Rattus norvegicus [3] = assay: Anxiolytic activity in Sprague-Dawley rat assessed as decrease in exit latency at 0.56 mg/kg, po after 60 mins by defensive withdrawal test relative to control; format: functional; parameters: scale not given: the % may be the effect or the level left
# Method in brief: (§2)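 Rats placed in a darkened chamber within an open illuminated field; time to emerge measured 60 min after oral dosing (0.56–3 mg/kg), n = 8; percent decrease in exit latency versus vehicle-treated animals, p < 0.05 significance.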
# [4] = Oral bioavailability in Beagle dog at 2 mg/kg dosed as aqueous suspension of 1% polysorbate 80 in 0.5% methylcellulose after 0.25 to 24 hrs by LC/MS/MS analysis; format: ADME, organism-based, Canis lupus familiaris; conditions: in vivo
# Rattus norvegicus [5] = assay: Anxiolytic activity in Sprague-Dawley rat assessed as decrease in exit latency at 1.8 mg/kg, po after 60 mins by defensive withdrawal test relative to control; format: functional; parameters: scale not given: the % may be the effect or the level left; method in brief: as §2
# [6] = Solubility in simulated gastric fluid; format: physicochemical; method in brief: as §1
# [7] = Clearance in Sprague-Dawley rat at 2 mg/kg, iv after 0.17 to 24 hrs by LC/MS/MS analysis; format: ADME, organism-based; parameters: dose 2 mg/kg, route intravenous; conditions: in vivo
# [8] = Aqueous solubility at pH 6.5; format: physicochemical
# [9] = Displacement of [125I]sauvagine from CRF2 receptor in porcine choroid plexus homogenate by binding titration assay; format: tissue-based, Sus scrofa
# Method in brief: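 Porcine choroid plexus homogenate; inhibition of [125I]-sauvagine binding measured in a titration format.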
# Rattus norvegicus [10] = assay: Ex vivo receptor occupancy of CRF1 receptor in po dosed Sprague-Dawley rat brain parietal assessed as inhibition of [125I]sauvagine binding after 90 mins by autoradiography; format: functional, organism-based
# Liver microsomes = assay: Metabolic stability in NADPH-fortified rat liver microsomes assessed as pyrazinone oxidation metabolite formation at 10 uM after 30 mins by HPLC/UV/MS analysis; format: ADME, Microsome; conditions: 0.5 h
# Method in brief: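 Pooled rat or human liver microsomes 1 mg/mL, 10 μM substrate, 100 mM potassium phosphate pH 7.4, 37 °C, started with NADPH-regenerating system (1.3 mM NADP+, 3.3 mM glucose-6-phosphate, 3.3 mM MgCl2, 0.5 U/mL G6PDH); GSH 5 mM in trapping runs. Sampled 0 and 30 min, acetonitrile quench; abundance as UV peak area (330–340 nm) fraction of all drug-related components by HPLC/UV/MS.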
# Rattus norvegicus [11] = assay: Toxicity in Sprague-Dawley rat at 20 mg/kg after 2 weeks; format: organism-based; parameters: dose 20 mg/kg; conditions: in vivo, 336 h
# [12] = Octanol-water partition coefficient, log D at pH 7.4; format: physicochemical
# Method in brief: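 Partitioning between octanol and water at pH 7.4.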
# [13] = Drug metabolism in bile duct cannulated Sprague-Dawley rat assessed as GSH adduct formation in bile at 20 mg/kg, po after 24 hrs by HPLC/UV/MS analysis; format: ADME, organism-based; parameters: dose 20 mg/kg, route oral; conditions: in vivo
# Method in brief: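 Male Sprague–Dawley bile duct cannulated rats (n = 3) dosed orally at 20 mg/kg in PEG/ethanol 90:10; vehicle-dosed controls (n = 3). Bile and urine pooled over 0–24 h, acetonitrile-precipitated and profiled by HPLC/UV/MS (Hydro-RP column, PDA 200–550 nm, positive-ion full and data-dependent scans).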
structure (smiles),measurement,setting,value
COC[C@H](C1CC1)n1cc(C#N)nc(Nc2cc(C)c(OC(F)F)nc2C)c1=O,solubility,[1],7.4 µg/mL
same,concentration,Rattus norvegicus [2],24 nM
same,Activity,Rattus norvegicus [3],7%
same,bioavailability,[4],53%
same,Activity,Rattus norvegicus [5],60%
same,solubility,[6],15 µg/mL
same,clearance,[7],29 mL/min/kg
same,solubility,[8],4 µg/mL
same,IC50,[9],> 10 µM
same,Activity,Rattus norvegicus [10],Dose-dependent effect
same,Activity,Liver microsomes,< 1%
same,Activity,Rattus norvegicus [11],Non-toxic
same,logD,[12],3.9
same,Activity,[13],0.1%
